From paper PMC10354499 (RSC Advances, 2023)

Key:
[1] = Selective toxicity, MTT assay in HEK-293 cells; format: cell-based, human; conditions: human, HEK-293 cells
Method in brief: (§1)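 HEK-293 cells were grown in DMEM with 10% FBS, 1% penicillin–streptomycin, 1% L-glutamine and 2.5% HEPES. Cells were seeded at 15 000 cells/well, held 24 h (37 °C, 5% CO2), then exposed to test compound for 24 h. MTT (5 mg mL−1 in PBS) plus medium was added for 4 h, then aspirated, and formazan was dissolved in DMSO. Absorbance was read at 570/690 nm; percentage viability by formula, triplicate.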

CT-DNA relative to BSA = assay: Relative stability constant ln; conditions: natural logarithm of ratio of CT-DNA to BSA binding constants
Method in brief: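 KDNA: CT-DNA (0–8 μM) was titrated against 20 μM test compound in PBS with ~2% (v/v) DMSO final. Mixtures were incubated 10 min and read by UV-vis, with DNA absorbance cancelled in the reference. KDNA was the slope/intercept ratio of [DNA]/(εa−εf) vs [DNA] (Wolfe–Shimer). KBSA: 0–10 μM compound was added to 6 μM BSA in PBS pH 7.2, 10 min at 25 °C, A280 read, Benesi–Hildebrand fit.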

HEK-293 cells = assay: Selective toxicity, MTT assay in HEK-293 cells; format: cell-based, human; conditions: at respective MCF-7 IC50 concentration, 24 hours, MTT
Method in brief: as §1

MCF-7 cells = conditions: read-out: IC50 (MCF-7); known breast cancer antineoplastic drug; cited from earlier work

Structure (SMILES): CC1(C)CC(=O)C2=C(C1)Oc1ncnc(Nc3ccccc3)c1C2c1ccccc1F (centres unmarked) [Compound 3a, 5-(2-Fluorophenyl)-8,8-dimethyl-4-(phenylamino)-5,7,8,9-tetrahydro-6H-chromeno[2,3-d]pyrimidin-6-one]
- viability at 24 h [1]: 96.6%
- ln(KDNA/KBSA) (CT-DNA relative to BSA): lowest

Structure (SMILES): CC1(C)CC(=O)C2=C(C1)Oc1ncnc(Nc3cccc(-[c-]4cccc4)c3)c1C2c1ccccc1F.[Fe+2].c1cc[cH-]c1 (centres unmarked) [Compound 3j, 4-((3-Ferrocenylphenyl)amino)-5-(2-fluorophenyl)-8,8-dimethyl-5,7,8,9-tetrahydro-6H-chromeno[2,3-d]pyrimidin-6-one]
- cell viability (HEK-293) (HEK-293 cells): 107.43%
- ln(KDNA/KBSA) (CT-DNA relative to BSA): highest

Structure (SMILES): CC[C@]1(O)C[C@@H]2CN(CCc3c([nH]c4ccccc34)[C@@](C(=O)OC)(c3cc4c(cc3OC)N(C)[C@H]3[C@@](O)(C(=O)OC)[C@H](OC(C)=O)[C@]5(CC)C=CCN6CC[C@]43[C@@H]65)C2)C1 [Vinoblastine, vinblastine]
- IC50 (MCF-7 cells): 10.2 ± 0.39 µM
